Data published in ChEMBL document CHEMBL1123419, “Synthesis and antiviral activity of sulfonamidobenzophenone oximes and sulfonamidobenzamides” (1986).
Values after ≈ are worked out from the molar mass of the structure shown.

Tests used:
[1] = test system: Enterovirus; assay: Antiviral activity against rhinovirus 1A using plaque-inhibition assay; assay type: functional; details: read-out: ED50 (the source's name)
How it was run: (§1)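 Plaque reduction: confluent monolayers were infected with 100-200 PFU. Hela (Ohio) cells were used for rhinoviruses 10 and 1A and coxsackieviruses B4 and A9, CV-1 for poliovirus type 1 Mahoney, and LLC-MK2 for enterovirus 70. Cells were overlaid with 2.0% agar in MEM plus 4% FBS containing serial compound concentrations. Incubation was 37 °C for polio/coxsackie and 33 °C for rhino/enterovirus, with a neutral red (0.004%) second overlay. ED50 was taken from the dose-response curve.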

[2] = test system: CV-1; assay: Chemotherapeutic index in CV-1 cells (chemotherapeutic index=50% cytotoxic dose/50% effective dose).; assay type: functional, Cercopithecidae
How it was run: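 Index = 50% cytotoxic dose / 50% plaque-inhibition dose. For cytotoxicity, 200 cells/mL in suspension were mixed with 10% FBS MEM carrying serial compound dilutions and incubated 7 days at 37 °C under 5% CO2. Colonies were stained with 1% crystal violet and counted, and the 50% cytotoxic dose was read from the dose-response curve.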

[3] = test system: Poliovirus 1; assay: microbe, parasite or virus in culture; assay type: functional; details: Enterovirus C; read-out: ED50 (the source's name)
[4] = test system: Enterovirus; assay: Antiviral activity against rhinovirus 10 using plaque-inhibition assay; assay type: functional; details: read-out: ED50 (the source's name); how it was run: as §1

Structure (SMILES)	EC50 [1] [µg/mL]	Chemotherapeutic index [2]	EC50 [3] [µg/mL]	EC50 [4] [µg/mL]
CC(C)c1ccc(NC(=O)c2ccc(NS(=O)(=O)N(C)C)cc2)cc1	0.1 (≈ 0.277 µM)	10	0.21 (≈ 0.581 µM)	–
CCCCc1ccc(NC(=O)c2cccc(NS(=O)(=O)C(C)C)c2)cc1	–	–	0.42 (≈ 1.12 µM)	–
CC(C)S(=O)(=O)Nc1cccc(C(=O)NCc2ccccc2)c1	–	–	> 50	–
CCCOc1ccc(NC(=O)c2ccc(NS(=O)(=O)N(C)C)cc2)cc1	–	–	0.7 (≈ 1.85 µM)	–
CN(C)S(=O)(=O)Nc1cccc(NC(=O)c2ccccc2)c1	–	–	20 (≈ 62.6 µM)	–
CCCc1ccc(NC(=O)c2ccc(NS(=O)(=O)N(C)C)cc2)cc1	0.15 (≈ 0.415 µM)	6	0.16 (≈ 0.443 µM)	–
CN(C)S(=O)(=O)Nc1cccc(/C(=N/O)c2ccc3c(c2)OCO3)c1	–	–	3.4 (≈ 9.36 µM)	–
CN(C)S(=O)(=O)Nc1cccc(/C(=N/O)c2ccc(CO)cc2)c1	–	55	0.4 (≈ 1.14 µM)	0.37 (≈ 1.06 µM)
CC(C)S(=O)(=O)Nc1cccc(C(=O)Nc2ccccc2)c1	–	–	7 (≈ 22 µM)	–
CSc1ccc(/C(=N\O)c2cccc(NS(=O)(=O)N(C)C)c2)cc1	–	9	0.32 (≈ 0.876 µM)	0.26 (≈ 0.711 µM)
CN(C)S(=O)(=O)Nc1ccc(C(=O)Nc2ccccc2)cc1	–	–	3 (≈ 9.39 µM)	–
CC(C)S(=O)(=O)Nc1cccc(/C(=N/O)c2ccc(CO)cc2)c1	–	–	–	0.39 (≈ 1.12 µM)
COc1cccc(/C(=N\O)c2cccc(NS(=O)(=O)N(C)C)c2)c1	–	74	0.34 (≈ 0.973 µM)	0.41 (≈ 1.17 µM)
Cc1ccc(NC(=O)c2ccc(NS(=O)(=O)N(C)C)cc2)cc1	0.38 (≈ 1.14 µM)	370	0.54 (≈ 1.62 µM)	–
CC(C)S(=O)(=O)Nc1ccc(C(=O)Nc2ccc(C(F)(F)F)cc2)cc1	–	–	0.25 (≈ 0.647 µM)	–
O=C(Nc1ccccc1)c1cccc(NS(=O)(=O)N2CCCC2)c1	–	–	6.4 (≈ 18.5 µM)	–
Cc1ccc(NS(=O)(=O)C(C)C)cc1C(=O)Nc1ccc(Cl)cc1	–	–	12 (≈ 32.7 µM)	–
CN(C)S(=O)(=O)Nc1ccc(C(=O)Nc2cccc(Cl)c2)cc1	–	–	1.6 (≈ 4.52 µM)	–
CN(C)S(=O)(=O)Nc1cccc(/C(=N/O)c2ccc(Cl)cc2)c1	–	26	0.46 (≈ 1.3 µM)	0.53 (≈ 1.5 µM)
COc1ccc(/C(=N\O)c2cccc(NS(=O)(=O)C(C)C)c2)cc1	–	32	0.36 (≈ 1.03 µM)	0.62 (≈ 1.78 µM)
CC(C)S(=O)(=O)Nc1cccc(C(=O)Nc2nccs2)c1	–	–	25 (≈ 76.8 µM)	–
CC(C)S(=O)(=O)Nc1cccc(C(=O)Nc2ccc(Cl)c(Cl)c2)c1	–	–	> 25	–
CN(C)S(=O)(=O)Nc1ccc(C(=O)Nc2ccc(C(C)(C)C)cc2)cc1	–	–	0.12 (≈ 0.32 µM)	–
CN(C)S(=O)(=O)Nc1cccc(C(=O)Nc2ccc(Br)cc2)c1	–	–	1.7 (≈ 4.27 µM)	–
COc1ccc(/C(=N\O)c2cccc(NS(=O)(=O)N(C)C)c2)c(OC)c1	–	28	1 (≈ 2.64 µM)	0.89 (≈ 2.35 µM)

Structure (SMILES)	EC50 [1] [µg/mL]	Chemotherapeutic index [2]	EC50 [3] [µg/mL]	EC50 [4] [µg/mL]
CN(C)S(=O)(=O)Nc1ccc(C(=O)Nc2cccc(Br)c2)cc1	–	–	5 (≈ 12.6 µM)	–
CC(C)S(=O)(=O)Nc1cccc(C(=O)Nc2cccc(CO)c2)c1	–	–	> 50	–
CN(C)S(=O)(=O)Nc1cccc(C(=O)Nc2ccccc2)c1	–	–	4 (≈ 12.5 µM)	–
CN(C)S(=O)(=O)Nc1ccc(C(=O)Nc2ccccc2Cl)cc1	–	–	6.2 (≈ 17.5 µM)	–
CN(C)S(=O)(=O)Nc1cccc(C(=O)Nc2ccc(C#N)cc2)c1	–	–	5 (≈ 14.5 µM)	–
CC(C)S(=O)(=O)Nc1cccc(C(=O)Nc2cccc(O)c2)c1	–	–	25 (≈ 74.8 µM)	–
CN(C)S(=O)(=O)Nc1cccc(C(=O)NC2CCCCC2)c1	–	–	28 (≈ 86 µM)	–
COC(=O)c1ccc(NC(=O)c2cccc(NS(=O)(=O)C(C)C)c2)cc1	–	–	4 (≈ 10.6 µM)	–
Cc1cccc(NC(=O)c2ccc(NS(=O)(=O)N(C)C)cc2)c1	–	–	2.3 (≈ 6.9 µM)	–
CC(C)S(=O)(=O)Nc1cccc(C(=O)NCc2ccco2)c1	–	–	> 50	–
COc1ccc(/C(=N\O)c2cccc(NS(=O)(=O)N3CCCC3)c2)cc1	–	–	1.1 (≈ 2.93 µM)	–
CC(=O)c1ccccc1NC(=O)c1cccc(NS(=O)(=O)C(C)C)c1	–	–	5 (≈ 13.9 µM)	–
CC(C)S(=O)(=O)Nc1cccc(C(=O)Nc2ccc(F)cc2)c1	–	–	4.2 (≈ 12.5 µM)	–
CC(C)S(=O)(=O)Nc1cccc(C(=O)NC(C)(C)C)c1	–	–	> 50	–
COc1ccc(/C(=N/O)c2cccc(NS(=O)(=O)N(C)C)c2)c(OC)c1	–	1.8	19.5 (≈ 51.4 µM)	4 (≈ 10.5 µM)
CN(C)S(=O)(=O)Nc1ccccc1C(=O)Nc1ccccc1	–	–	25 (≈ 78.3 µM)	–
CCOc1ccc(/C(=N\O)c2cccc(NS(=O)(=O)N(C)C)c2)cc1	–	–	5.5 (≈ 15.1 µM)	–
CS(=O)(=O)Nc1cccc(C(=O)Nc2ccccc2)c1	–	–	> 50	–
Cc1ccc(/C(=N\O)c2cccc(NS(=O)(=O)N(C)C)c2)cc1	–	86	0.44 (≈ 1.32 µM)	0.41 (≈ 1.23 µM)
COCc1ccc(/C(=N\O)c2cccc(NS(=O)(=O)N(C)C)c2)cc1	–	28	0.25 (≈ 0.688 µM)	0.36 (≈ 0.991 µM)
COC(=O)c1cccc(NC(=O)c2ccc(NS(=O)(=O)N(C)C)cc2)c1	–	–	1.2 (≈ 3.18 µM)	–
COCc1ccc(/C(=N\O)c2cccc(NS(=O)(=O)C(C)C)c2)cc1	–	68	0.22 (≈ 0.607 µM)	0.98 (≈ 2.7 µM)
CN(C)S(=O)(=O)Nc1cccc(C(=O)Nc2ccccn2)c1	–	–	44 (≈ 137 µM)	–
CN(C)S(=O)(=O)Nc1ccc(C(=O)Nc2ccc(I)cc2)cc1	0.3 (≈ 0.674 µM)	5	0.3 (≈ 0.674 µM)	–
CN(C)S(=O)(=O)Nc1cccc(/C(=N/O)c2ccccc2)c1	–	24	0.79 (≈ 2.47 µM)	0.54 (≈ 1.69 µM)

Structure (SMILES)	EC50 [1] [µg/mL]	Chemotherapeutic index [2]	EC50 [3] [µg/mL]	EC50 [4] [µg/mL]
CC(C)S(=O)(=O)Nc1cccc(C(=O)Nc2ccccc2N)c1	–	–	> 50	–
CC(C)S(=O)(=O)Nc1cccc(C(=O)Nc2cccc([N+](=O)[O-])c2)c1	–	–	> 25	–
CCc1ccc(NC(=O)c2ccc(NS(=O)(=O)N(C)C)cc2)cc1	0.2 (≈ 0.576 µM)	10	0.36 (≈ 1.04 µM)	–
CN(C)S(=O)(=O)Nc1ccc(Cl)c(C(=O)Nc2ccc(Cl)cc2)c1	–	–	> 50	–
CN(C)S(=O)(=O)Nc1ccc(C(=O)Nc2ccc(Cl)cc2)cc1	0.32 (≈ 0.904 µM)	220	0.5 (≈ 1.41 µM)	–
COc1ccc(/C(=N\O)c2cccc(NS(=O)(=O)N(C)C)c2)cc1OC	–	–	0.55 (≈ 1.45 µM)	–
CC(C)S(=O)(=O)Nc1cccc(C(=O)NC(c2ccccc2)c2ccccc2)c1	–	–	> 50	–
CC(C)S(=O)(=O)Nc1cccc(C(=O)Nc2ccc(Cl)cc2)c1	–	–	1.2 (≈ 3.4 µM)	–
CC(C)S(=O)(=O)Nc1cccc(C(=O)Nc2ccc(Br)cc2)c1	–	–	0.7 (≈ 1.76 µM)	–
CN(C)S(=O)(=O)Nc1cccc(C(=O)Nc2ccc(C(F)(F)F)cc2)c1	–	–	0.46 (≈ 1.19 µM)	–
CCCCc1ccc(NC(=O)c2ccc(NS(=O)(=O)C(C)C)cc2)cc1	–	–	0.16 (≈ 0.427 µM)	–
CN(C)S(=O)(=O)Nc1cccc(C(=O)Nc2cccc(Cl)c2)c1	–	–	1.5 (≈ 4.24 µM)	–
O=C(Nc1ccccc1)c1cccc(NS(=O)(=O)N2CCCCC2)c1	–	–	11 (≈ 30.6 µM)	–
CC(C)Cc1ccc(NC(=O)c2ccc(NS(=O)(=O)N(C)C)cc2)cc1	0.13 (≈ 0.346 µM)	7	0.16 (≈ 0.426 µM)	–
CN(C(=O)c1ccc(NS(=O)(=O)N(C)C)cc1)c1ccc(Cl)cc1	–	–	> 25	–
CN(C)S(=O)(=O)Nc1cccc(/C(=N/O)c2cccc(CO)c2)c1	–	20	0.5 (≈ 1.43 µM)	1.6 (≈ 4.58 µM)
CC(C)S(=O)(=O)Nc1cccc(C(=O)Nc2ccccc2C(F)(F)F)c1	–	–	0.6 (≈ 1.55 µM)	–
CC(C)S(=O)(=O)Nc1cccc(C(=O)Nc2cccc(Cl)c2)c1	–	–	1.5 (≈ 4.25 µM)	–
O=C(Nc1ccccc1)c1cccc(NS(=O)(=O)c2ccccc2)c1	–	–	17 (≈ 48.2 µM)	–
CN(C)S(=O)(=O)Nc1cc(C(=O)Nc2ccccc2)ccc1Cl	–	–	10 (≈ 28.3 µM)	–
COc1ccc(/C(=N/O)c2cccc(NS(=O)(=O)N(C)C)c2)cc1	–	3.4	7.6 (≈ 21.8 µM)	5.4 (≈ 15.5 µM)
COc1ccc(NC(=O)c2cccc(NS(=O)(=O)N(C)C)c2)cc1	–	–	4 (≈ 11.4 µM)	–
CC(C)S(=O)(=O)n1c(N)nc2ccc(/C(=N/O)c3ccccc3)cc21 [ENVIROXIME]	–	–	0.032 (≈ 0.0893 µM)	0.024 (≈ 0.067 µM)
CC(C)S(=O)(=O)n1c(N)nc2ccc(/C(=N\O)c3ccccc3)cc21 [ZINVIROXIME]	–	61	0.14 (≈ 0.391 µM)	0.24 (≈ 0.67 µM)
